Experimental data taken from article PMC4021451 (Journal of medicinal chemistry, 2012).

What was measured:
[1] = Reversed-phase HPLC lipophilicity; format: physicochemical; details: RP-HPLC, C18, methanol/15 mM aqueous formic acid, extrapolated to 100% H2O, 25 °C
How it was run: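 Isocratic runs on a silica-based C18 column (4.6 mm × 250 mm), with methanol/15 mM aqueous formic acid from 5:95 to 50:50 depending on compound polarity. Flow 1.00 mL/min, UV 210 nm. […] Each compound ran at least twice in at least three mobile-phase compositions. log kw came from linear extrapolation of log k' versus methanol fraction.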

[2] = test system: A2780 (ovarian carcinoma) cells; assay: EZ4U viability assay in resistance models, A2780; format: cell-based; details: read-out: IC50 A2780, 96 h exposure
How it was run: (§1)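 Cells were seeded at 2 × 10^3 per well and allowed to recover for 24 h. Test compound was then added in growth medium and exposed for 96 h. Viable cell proportion was read with the EZ4U kit. Media, all with 10% FBS: SW1573 and 2R120 in DMEM, A2780 and A2780/cis in RPMI 1640, P31 in MEM. Cells were grown at 37 °C in 5% CO2.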

[3] = test system: A2780/cis cells (cisplatin-selected subline); assay: EZ4U viability assay in resistance models, A2780/cis; format: cell-based; details: for IC50: read-out: IC50 A2780/cis, EZ4U assay, 96 h exposure
How it was run: as §1

A2780 cells = assay: Total Pt uptake levels by ICP-MS; format: cell-based; details: 2 h drug exposure
How it was run: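 A2780 cells (4 × 10^5 per well) settled for 24 h, then were exposed to test compound for 2 h at 37 °C. After two ice-cold PBS washes, cells were lysed in tetramethylammonium hydroxide and diluted in 0.6 N HNO3. Pt was measured by ICP-MS against matrix-matched standards with 1 ppb indium internal standard and corrected for a cell-free blank well. Values are relative mean and SD from at least two independent experiments.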

[4] = test system: CH1 (ovarian carcinoma) cells; assay: MTT cytotoxicity assay, CH1 cells; format: cell-based, human; details: read-out: IC50 CH1, 96 h exposure, mean ± SD
How it was run: (§2)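 Cells were seeded in MEM at 1.5 × 10^3 (CH1), 4.0 × 10^3 (A549) or 2.5 × 10^3 (SW480) per well, given 24 h to resume exponential growth, then exposed to serial dilutions for 96 h. Medium was replaced with RPMI 1640 plus MTT in PBS (5 mg/mL solution) for 4 h, then DMSO. OD was read at 550 nm. At least three independent experiments were run, with triplicates per concentration.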

[5] = test system: SW480 (colon adenocarcinoma) cells; assay: MTT cytotoxicity assay, SW480 cells; format: cell-based, human; details: read-out: IC50 SW480, 96 h exposure, mean ± SD
How it was run: as §2

[6] = test system: SW1573 cells (chemosensitive parental non-small-cell lung cancer line); assay: EZ4U viability assay in resistance models, SW1573; format: cell-based, human; details: read-out: IC50 SW1573, 96 h exposure
How it was run: as §1

[7] = test system: ABCC1-overexpressing 2R120 cells; assay: EZ4U viability assay in resistance models, 2R120; format: cell-based, human; details: read-out: IC50 2R120, 96 h exposure
How it was run: as §1

P31 (mesothelioma) cells = assay: EZ4U viability assay in resistance models, P31; format: cell-based; details: read-out: IC50 P31, 96 h exposure
How it was run: as §1

[8] = test system: P31/cis cells (cisplatin-resistant subline); assay: EZ4U viability assay in resistance models, P31/cis; format: cell-based; details: read-out: IC50 P31/cis, 96 h exposure
How it was run: as §1

[9] = test system: A549 (non-small-cell lung carcinoma) cells; assay: MTT cytotoxicity assay, A549 cells; format: cell-based, human; details: read-out: IC50 A549, 96 h exposure, mean ± SD
How it was run: as §2

| log kw [1] | IC50 [2] [µM] | Compound | -fold resistance A2780/cis ([3]; A2780/cis versus A2780) [fold] | IC50 [3] [µM] | Cellular drug uptake (total Pt levels) (A2780 cells) | IC50 [4] [µM] | IC50 [5] [µM] | IC50 [6] [µM] | IC50 [7] [µM] | IC50 (P31 (mesothelioma) cells) [µM] | IC50 [8] [µM] | IC50 [9] [µM] |
| --- | --- | --- | --- | --- | --- | --- | --- | --- | --- | --- | --- | --- |
| 1.79 ± 0.01 | 0.5 ± 0.3 | CC(=O)[O-].CC(=O)[O-].N.NC1CCCCC1.[Cl-].[Cl-].[Pt+4] [satraplatin, (OC-6-43)-diacetatoamminedichlorido(cyclohexylamine)platinum(IV)] | 11.4 | 5.7 ± 0.2 | enhanced drug uptake |  |  |  |  |  |  |  |
|  |  | N.N.[Cl][Pt][Cl] [cisplatin] |  | 3.7 ± 0.3 |  | 0.16 ± 0.03 | 3.5 ± 0.3 | 6.5 ± 0.1 | > 20 | 4 ± 0.3 | > 20 |  |
| 0.09 ± 0.01 |  | (OC-6-54)-Dichlorido(N,N-dimethylethane-1,2-diamine)-hydroxidomethoxidoplatinum(IV) [1b] |  |  |  | 2.5 ± 0.2 | 40 ± 14 |  |  |  |  | 73 ± 3 |
